Assay results published in ChEMBL document CHEMBL4400556, “β-Lactones: A Novel Class of Ca2+-Independent Phospholipase A2 (Group VIA iPLA2) Inhibitors with the Ability To Inhibit β-Cell Apoptosis” (J Med Chem, 2019).
pIC50: −log10 of the molar value. Calls of active or inactive are those of the source. The calls are words filed in the database; no cut-off is given here.

Columns and labels:
[1] = target: T1, 85/88 kDa calcium-independent phospholipase A2 (Homo sapiens) (UniProt O60733); experiment: (§1) Inhibition of human recombinant G6A iPLA2 using arachidonyl-1-14C PAPC and PAPC incubated for 30 mins by HPLC-MS analysis based radioactivity-based group specific mixed micelle assay
T1 sequence (whole entry): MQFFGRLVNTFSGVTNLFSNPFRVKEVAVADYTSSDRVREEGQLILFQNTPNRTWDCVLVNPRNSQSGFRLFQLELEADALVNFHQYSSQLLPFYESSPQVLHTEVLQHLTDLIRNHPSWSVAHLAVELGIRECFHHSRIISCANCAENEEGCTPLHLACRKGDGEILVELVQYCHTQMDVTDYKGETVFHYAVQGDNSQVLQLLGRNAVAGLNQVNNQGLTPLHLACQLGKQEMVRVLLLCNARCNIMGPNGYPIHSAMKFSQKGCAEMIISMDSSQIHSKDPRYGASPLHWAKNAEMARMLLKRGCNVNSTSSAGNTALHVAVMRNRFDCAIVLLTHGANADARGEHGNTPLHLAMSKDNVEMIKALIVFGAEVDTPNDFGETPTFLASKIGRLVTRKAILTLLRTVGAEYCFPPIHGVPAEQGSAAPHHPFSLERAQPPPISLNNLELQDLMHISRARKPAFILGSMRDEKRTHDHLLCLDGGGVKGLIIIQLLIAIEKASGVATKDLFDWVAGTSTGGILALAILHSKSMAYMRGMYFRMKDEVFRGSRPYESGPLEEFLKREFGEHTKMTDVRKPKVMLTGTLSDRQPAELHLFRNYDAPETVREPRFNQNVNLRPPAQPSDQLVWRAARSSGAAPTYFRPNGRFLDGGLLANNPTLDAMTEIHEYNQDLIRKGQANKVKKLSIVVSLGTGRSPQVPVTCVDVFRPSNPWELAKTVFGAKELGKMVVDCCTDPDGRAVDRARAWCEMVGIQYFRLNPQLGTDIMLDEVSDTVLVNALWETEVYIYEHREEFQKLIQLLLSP
Method in brief: (§2)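 Human recombinant GVIA iPLA2, radioactivity mixed-micelle assay. Substrate: 400 μM Triton X-100, 98.3 μM PAPC, 1.7 μM arachidonyl-1-14C PAPC. Buffer: 100 mM HEPES pH 7.5, 2 mM ATP, 4 mM DTT. Screened at 0.091 mole fraction from DMSO.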

[2] = target: T2, Cytosolic phospholipase A2 (Homo sapiens) (UniProt P47712); experiment: Inhibition of human recombinant G4A cPLA2 at 0.091 mole fraction using arachidonyl-1-14C PAPC , PAPC and PIP2 incubated for 30 mins by HPLC-MS analysis based radioactivity-based group specific mixed micelle assay
T2 sequence (whole entry): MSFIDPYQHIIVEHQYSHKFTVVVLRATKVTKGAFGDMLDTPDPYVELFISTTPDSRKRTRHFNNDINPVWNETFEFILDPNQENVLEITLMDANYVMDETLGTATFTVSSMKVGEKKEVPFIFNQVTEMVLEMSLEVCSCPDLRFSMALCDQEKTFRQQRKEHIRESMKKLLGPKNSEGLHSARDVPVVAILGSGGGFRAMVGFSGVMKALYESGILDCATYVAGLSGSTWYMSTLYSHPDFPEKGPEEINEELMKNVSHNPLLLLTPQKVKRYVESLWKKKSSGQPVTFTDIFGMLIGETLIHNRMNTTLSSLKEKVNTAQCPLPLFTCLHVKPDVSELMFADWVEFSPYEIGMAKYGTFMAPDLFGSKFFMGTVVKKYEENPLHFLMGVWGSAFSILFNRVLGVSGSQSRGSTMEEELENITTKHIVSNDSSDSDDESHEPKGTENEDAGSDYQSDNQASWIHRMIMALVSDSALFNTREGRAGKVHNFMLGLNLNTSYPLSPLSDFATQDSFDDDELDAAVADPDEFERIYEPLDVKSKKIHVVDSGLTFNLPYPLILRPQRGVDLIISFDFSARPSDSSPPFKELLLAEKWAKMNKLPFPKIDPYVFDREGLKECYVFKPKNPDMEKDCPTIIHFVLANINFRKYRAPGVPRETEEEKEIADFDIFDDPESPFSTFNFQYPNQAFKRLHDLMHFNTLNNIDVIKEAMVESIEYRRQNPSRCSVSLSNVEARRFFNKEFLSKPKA
Method in brief: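 Human recombinant GIVA cPLA2, radioactivity mixed-micelle assay. Substrate: 400 μM Triton X-100, 95.3 μM PAPC, 1.7 μM arachidonyl-1-14C PAPC, 3 μM PIP2. Buffer: 100 mM HEPES pH 7.5, 90 μM CaCl2, 2 mM DTT, 0.1 mg/ml BSA. Screened at 0.091 mole fraction from DMSO stock. XI(50) fitted from % inhibition vs log mole fraction.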

[3] = organism: Homo sapiens; experiment: Inhibition of human recombinant G5 sPLA2 at 0.091 mole fraction using arachidonyl-1-14C PAPC and PAPC by HPLC-MS analysis based radioactivity-based group specific mixed micelle assay relative to control
Method in brief: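 Human recombinant GV sPLA2, radioactivity mixed-micelle assay. Substrate: 400 μM Triton X-100, 98.3 μM PAPC, 1.7 μM arachidonyl-1-14C PAPC. Buffer: 50 mM Tris-HCl pH 8.0, 5 mM CaCl2. Compound added from DMSO at 0.091 mole fraction; percent inhibition measured.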

[4] = target: T1, 85/88 kDa calcium-independent phospholipase A2 (Homo sapiens); experiment: Inhibition of human recombinant G6A iPLA2 at 0.091 mole fraction using arachidonyl-1-14C PAPC and PAPC incubated for 30 mins by HPLC-MS analysis based radioactivity-based group specific mixed micelle assay relative to control; method in brief: as §2
[5] = target: T3, 85/88 kDa calcium-independent phospholipase A2 (Homo sapiens, UniProt O60733); experiment: as §1; method in brief: as §2
T3 sequence (O60733 whole entry): T1 sequence (whole entry)

[6] = system: INS1; experiment: Inhibition of IL-1beta/IFNgamma-induced apoptosis in rat INS-1 cells at 0.1 to 10 uM after 16 hrs by DAPI-based TUNEL assay
[7] = system: INS1; experiment: Inhibition of IL-1beta/IFNgamma-induced apoptosis in rat INS-1 cells at 10 uM after 16 hrs by DAPI-based TUNEL assay; assay type: functional; details: INS1, 16 h
Method in brief: (§3)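 INS-1 cells exposed 16 h to IL-1β (100 U/mL) plus IFNγ (300 U/mL), with or without compound (0.10–10 μM) or DMSO vehicle (1 μL/mL). Apoptosis read by TUNEL (green) over total DAPI-stained nuclei, 6 fields per slide. The 6-field mean per slide is one replicate (n=3–12). Results given as mean ± SEM percent apoptotic cells.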

[8] = organism: Homo sapiens; experiment: Selectivity index, ratio of IC50 for inhibition of human recombinant G4A cPLA2 to IC50 for inhibition of human recombinant G6A iPLA2
[9] = system: INS1; experiment: Cytotoxicity against rat INS-1 cells assessed as cell death at 10 uM after 16 hrs by TUNNEL assay (reference value: 7.06 +/- 0.36%); assay type: cell-based; details: ins1, 16 h
[10] = system: INS1; experiment: Inhibition of IL-1beta/IFNgamma-induced apoptosis in rat INS-1 cells at 1 uM after 16 hrs by DAPI-based TUNEL assay; assay type: functional; details: INS1, 16 h; method in brief: as §3
[11] = system: INS1; experiment: Inhibition of IL-1beta/IFNgamma-induced apoptosis in rat INS-1 cells at 0.1 uM after 16 hrs by DAPI-based TUNEL assay; assay type: functional, cell-based; method in brief: as §3

CCC[C@@H]1OC(=O)[C@@H]1CCCc1ccc(OC)cc1 (racemic)
XI50 (mole fraction) [1]: 0.038 | inhibition [2]: 95% | inhibition [3]: 29% | inhibition [4]: 85%

CCC[C@H]1OC(=O)[C@@H]1CCCCc1ccc2ccccc2c1 (racemic)
XI50 (mole fraction) [1]: 9e-05 | inhibition [2]: 59% | inhibition [3]: 29% | inhibition [4]: 99%

CCC[C@@H]1OC(=O)[C@@H]1CCCc1ccccc1 (racemic)
inhibition [2]: 97% | inhibition [3]: < 25% | inhibition [4]: 92%

CCCC1OC(=O)C1CCCc1ccc(OC)cc1 (centres undefined)
inhibition [2]: 76% | inhibition [4]: 96%

CCC[C@H]1OC(=O)[C@@H]1CCCc1ccccc1 (racemic)
XI50 (mole fraction) [1]: 0.00019 | inhibition [2]: 90% | inhibition [3]: 25% | inhibition [4]: 99%

CCCCCCC1OC(=O)C1CCCc1ccccc1 (centres undefined)
inhibition [2]: 91% | inhibition [3]: 47% | inhibition [4]: 89%

CCC[C@@H]1OC(=O)[C@@H]1CCCCc1ccccc1 (racemic)
pIC50 [5]: 5.46 | XI50 (mole fraction) [1]: 0.007 | inhibition [2]: 94% | inhibition [3]: 34% | inhibition [4]: 99%

CC(C)C1OC(=O)C1CCCc1ccccc1 (centres undefined)
inhibition [2]: 85% | inhibition [3]: 29% | inhibition [4]: 93%

CCC1OC(=O)C1CCCc1ccc2ccccc2c1 (centres undefined)
inhibition [2]: 85% | inhibition [3]: 29% | inhibition [4]: 93%

CCCC1OC(=O)C1CCCc1ccc2ccccc2c1 (centres undefined)
inhibition [2]: 77% | inhibition [4]: 98%

CCC[C@H]1OC(=O)[C@@H]1CCCc1ccc2ccccc2c1 (racemic)
XI50 (mole fraction) [1]: 0.0003 | inhibition [2]: 73% | inhibition [3]: 30% | inhibition [4]: 98%

COc1ccc(CCSCC(=O)c2noc(C(C)(C)C)n2)cc1
XI50 (mole fraction) [1]: 0.0057 | inhibition [3]: 38%

CCCC1OC(=O)C1CCCCc1ccc2ccccc2c1 (centres undefined)
inhibition [2]: 71% | inhibition [4]: 97%

CC1OC(=O)C1CCCc1ccc2ccccc2c1 (centres undefined)
inhibition [2]: 85% | inhibition [3]: 26% | inhibition [4]: 89%

CCCCCCC1OC(=O)C1CCCc1ccc(-c2ccccc2)cc1 (centres undefined)
inhibition [2]: 58% | inhibition [3]: 40% | inhibition [4]: 78%

O=C(CCCCc1ccccc1)C(F)(F)C(F)(F)F
inhibition [3]: 28%

CCC[C@H]1OC(=O)[C@@H]1CCCCc1ccccc1 (racemic)
inhibition [6]: Dose-dependent effect | inhibition at 10 µM [7]: 41% | Ratio IC50 [8]: 22000 | pIC50 [5]: 9.00 | XI50 (mole fraction) [1]: 2.1e-06 | inhibition [2]: 88% | Activity [9]: 9.51% | inhibition [3]: 25% | inhibition [4]: 100% | inhibition at 1 µM [10]: 28% | inhibition [11]: inactive

COc1ccc(CCCCC(=O)C(F)(F)C(F)(F)F)cc1
inhibition [3]: 33%

CCCC1OC(=O)C1CCCc1ccccc1 (centres undefined)
inhibition [2]: 81% | inhibition [4]: 96%

O=C(CCCCc1ccc2ccccc2c1)C(F)(F)F
inhibition [3]: 37%

CCCC1OC(=O)C1CCCCc1ccccc1 (centres undefined)
inhibition [2]: 84% | inhibition [4]: 100%

CCC[C@@H]1OC(=O)[C@@H]1CCCCc1ccc2ccccc2c1 (racemic)
XI50 (mole fraction) [1]: 0.0021 | inhibition [2]: 72% | inhibition [3]: < 25% | inhibition [4]: 95%

CCCCCCC1OC(=O)C1CCCc1ccc2ccccc2c1 (centres undefined)
inhibition [2]: 54% | inhibition [3]: 40% | inhibition [4]: 59%

CCC[C@@H]1OC(=O)[C@@H]1CCCc1ccc2ccccc2c1 (racemic)
inhibition [2]: 89% | inhibition [3]: 27% | inhibition [4]: 81%

CCC[C@H]1OC(=O)[C@@H]1CCCc1ccc(OC)cc1 (racemic)
XI50 (mole fraction) [1]: 0.00019 | inhibition [2]: 85% | inhibition [3]: 26% | inhibition [4]: 99%
